This is an account of results in ChEMBL document CHEMBL1148435, “N,N-dialkyl-4-[(8-azabicyclo[3.2.1]-oct-3-ylidene)phenylmethyl]benzamides, potent, selective delta opioid agonists” (Bioorg Med Chem Lett, 2004).

The target of assay [1] is T1, Delta-type opioid receptor (Homo sapiens, UniProt P41143). As to the kind of experiment: Effective concentration against stimulation of [35S]GTP-gamma-S, binding in CHO cells transfected with the human opioid receptor delta 1. The class given is functional, cell-based. The gist of the method: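 Agonist function was read as compound-stimulated [35S]GTPγS binding in CHO cells transfected with the human δ opioid receptor. The method was adapted from one used for bradykinin receptor signal transduction.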

A further assay deals with Mu-type opioid receptor (Homo sapiens, UniProt P35372). Nature of the assay: Binding affinity for mu opioid receptor.
The target in assay [2] is T1, Delta-type opioid receptor. As to the kind of experiment: Efficacy relative to stimulation of [35S]GTP-gamma-S, binding by SNC80 was calculated for human delta opioid receptor. The format is functional.
The target of assay [3] is T1, Delta-type opioid receptor. Nature of the assay: Binding affinity for delta opioid receptor.
A further assay concerns Mus musculus. Nature of the assay: Antinociceptive activity was assessed using the mouse abdominal irritant test (MAIT), at a dose of 150 uM/Kg (po). The format is functional, Abdomen. The method, boiled down: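 Mice were dosed orally, 15 mice per compound, in the abdominal irritant test for antinociception, and watched for convulsions.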

Mu-type opioid receptor, sequence (P35372 whole entry): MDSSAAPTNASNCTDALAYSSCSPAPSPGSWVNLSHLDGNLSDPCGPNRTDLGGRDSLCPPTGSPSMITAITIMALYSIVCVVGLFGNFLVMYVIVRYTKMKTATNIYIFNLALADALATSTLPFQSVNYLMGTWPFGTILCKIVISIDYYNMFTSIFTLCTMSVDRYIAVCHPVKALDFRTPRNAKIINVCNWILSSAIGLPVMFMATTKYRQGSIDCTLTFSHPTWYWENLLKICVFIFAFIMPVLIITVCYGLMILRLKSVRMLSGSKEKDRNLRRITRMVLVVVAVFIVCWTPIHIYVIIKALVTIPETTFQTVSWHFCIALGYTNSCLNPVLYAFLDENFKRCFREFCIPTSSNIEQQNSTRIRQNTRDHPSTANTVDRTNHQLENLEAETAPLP
T1 sequence (P41143 whole entry): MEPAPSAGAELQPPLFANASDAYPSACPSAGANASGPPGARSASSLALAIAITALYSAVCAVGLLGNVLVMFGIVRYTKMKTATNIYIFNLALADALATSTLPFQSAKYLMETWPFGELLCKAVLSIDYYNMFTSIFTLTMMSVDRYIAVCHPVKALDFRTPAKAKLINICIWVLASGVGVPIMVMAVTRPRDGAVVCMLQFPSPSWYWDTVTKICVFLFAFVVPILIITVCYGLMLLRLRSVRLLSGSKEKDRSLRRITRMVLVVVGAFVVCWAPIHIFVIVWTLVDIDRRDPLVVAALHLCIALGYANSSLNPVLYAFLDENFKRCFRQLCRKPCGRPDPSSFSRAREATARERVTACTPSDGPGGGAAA

As for `O=C(c1ccc(C(=C2CC3CCC(C2)N3CCc2ccccc2)c2ccccc2)cc1)N1CCCC1`, the EC50 in assay [1] came out at 1460 nM. The Ki came out at 276 nM at Mu-type opioid receptor and 24.1 nM in assay [3]. Also, the Relative efficacy in assay [2] is 0.86.
The matching figures for `CCN(CC)C(=O)c1ccc(C(=C2CC3CCC(C2)N3CCc2cccs2)c2ccccc2)cc1`: 1350 nM, 1280 nM, 13.1 nM and 0.78.
Molecule `CCN(CC)C(=O)c1ccc(C(=C2CC3CCC(C2)N3C)c2cccc(O)c2)cc1` had an EC50 in assay [1] of 3 nM. Besides, the Ki amounted to 727 nM at Mu-type opioid receptor and 0.6 nM in assay [3]. Also, in assay [2], the Relative efficacy is 0.87.
Molecule `CCN(CC)C(=O)c1ccc(/C(=C2\C[C@H]3CC[C@@H](C2)N3C)c2ccccc2)cc1` returned an EC50 in assay [1] of 153 nM. In addition, the Ki on Mu-type opioid receptor is 2910 nM; in assay [3], 5.7 nM. Besides, in assay [2], the Relative efficacy is 0.87. In the assay with Mus musculus, the Inhibition stood at 80%.
Take `CCN(CC)C(=O)c1ccc(C(=C2CC3CCC(C2)N3CC(=O)c2ccccc2)c2ccccc2)cc1`: the EC50 in assay [1] came out at 173 nM. Further, the Ki on Mu-type opioid receptor is 9640 nM; in assay [3], 6.31 nM. Besides, in assay [2], the Relative efficacy was 0.68.
The matching figures for `CCN(CC)C(=O)c1ccc(C(=C2CC3CCC(C2)N3C)c2ccc(OC)cc2)cc1`: 27 nM, 1500 nM, 3.5 nM and 0.85.
As to `CCN(CC)C(=O)c1ccc(C(=C2CC3CCC(C2)N3CCOc2ccccc2)c2ccccc2)cc1`, in assay [1], the EC50 turned out to be 623 nM. Besides, the Ki was 630 nM on Mu-type opioid receptor and 0.38 nM in assay [3]. For the same molecule, the Relative efficacy in assay [2] is 0.84.
`CC1CCCC(C)N1C(=O)c1ccc(/C(=C2\C[C@H]3CC[C@@H](C2)N3CCc2ccccc2)c2ccccc2)cc1` (stereo partly specified) returned an EC50 in assay [1] of 10000 nM. The figures for the inhibitory constant (Ki) (at Mu-type opioid receptor; in assay [3]) were 571 nM and 11 nM, respectively.
The molecule `C=CCN1[C@@H]2CC[C@H]1C/C(=C(\c1ccccc1)c1ccc(C(=O)N(CC)CC)cc1)C2` showed an EC50 in assay [1] of 0.5 nM. Moreover, the Ki came to 322 nM on Mu-type opioid receptor and 0.025 nM in assay [3]. Also, in assay [2], the Relative efficacy was 1.05. Also, the Inhibition in the assay on Mus musculus amounted to 100%.
The molecule `CCCN(CCC)C(=O)c1ccc(C(=C2CC3CCC(C2)N3CCc2ccccc2)c2ccccc2)cc1` returned an EC50 in assay [1] of 3560 nM. Further, the figures for the Ki (at Mu-type opioid receptor; in assay [3]) were 644 nM and 7.39 nM, respectively. Besides, the Relative efficacy in assay [2] is 0.82.
The matching figures for `O=C(c1ccc(C(=C2CC3CCC(C2)N3CCc2ccccc2)c2ccccc2)cc1)N1CCOCC1`: 350 nM, 237 nM, 35.2 nM and 0.76.
In turn, `CCN(CC)C(=O)c1ccc(/C(=C2/C[C@H]3CC[C@@H](C2)N3CCc2ccccc2)c2ccccc2)cc1` gave an EC50 in assay [1] of 1390 nM. Moreover, the Ki at Mu-type opioid receptor stood at 317 nM; in assay [3], 42.1 nM. For the same molecule, in assay [2], the Relative efficacy is 0.88. In the assay on Mus musculus, this molecule displayed an Inhibition of 90%.
Molecule `CC(C)N(C(=O)c1ccc(C(=C2CC3CCC(C2)N3CCc2ccccc2)c2ccccc2)cc1)C(C)C` displayed an EC50 in assay [1] of 5040 nM. Further, the Ki came out at 103 nM at Mu-type opioid receptor and 49 nM in assay [3]. Besides, the Relative efficacy in assay [2] is 0.92.
Take `CCN(CC)C(=O)c1ccc(C(=C2CC3CCC(C2)N3C)c2cccc(OC)c2)cc1`: in assay [1], the EC50 stood at 65 nM. Further, the Ki is 693 nM on Mu-type opioid receptor and 5.9 nM in assay [3]. The Relative efficacy in assay [2] is 0.87.
The matching figures for `CCN(CC)C(=O)c1ccc(C(=C2CC3CCC(C2)N3CCc2c[nH]c3ccccc23)c2ccccc2)cc1`: 16 nM, 337 nM, 3.48 nM and 0.91.
Turning to `CCN(CC)C(=O)c1ccc(/C(=C2/C[C@H]3CC[C@@H](C2)N3C)c2ccccc2)cc1`, in assay [1], the EC50 came to 149 nM. Also, the Ki was 9730 nM on Mu-type opioid receptor and 4.5 nM in assay [3]. Besides, the Relative efficacy in assay [2] was 0.85. Moreover, in the assay with Mus musculus, the Inhibition came to 90%.
On to `CCN(CC)C(=O)c1ccc(C(=C2CC3CCC(C2)N3C)c2ccc(O)cc2)cc1`, for which, in assay [1], it took 9 nM to reach a half-maximal effect (EC50). The Ki at Mu-type opioid receptor is 194 nM; in assay [3], 1.89 nM. Moreover, the Relative efficacy in assay [2] is 0.86.
With `CCN(CC)C(=O)c1ccc(/C(=C2\C[C@H]3CC[C@@H](C2)N3CCc2ccccc2)c2ccccc2)cc1`, the EC50 in assay [1] came to 34 nM. In addition, the results for the Ki (on Mu-type opioid receptor; in assay [3]) were 72.3 nM and 0.24 nM, respectively. Also, in assay [2], the Relative efficacy is 0.82. For the same molecule, in the assay on Mus musculus, the Inhibition worked out at 100%.
In turn, `COCCN(CCOC)C(=O)c1ccc(C(=C2CC3CCC(C2)N3CCc2ccccc2)c2ccccc2)cc1` gave an EC50 in assay [1] of 403 nM. For the same molecule, the Ki at Mu-type opioid receptor was 294 nM; in assay [3], 16.6 nM. The Relative efficacy in assay [2] is 0.71.
In assay [1], `CCN(CC)C(=O)c1ccc(/C(=C2/C[C@H]3CC[C@@H](C2)N3)c2ccccc2)cc1` registered an EC50 of 53 nM. In addition, the Ki on Mu-type opioid receptor was 2310 nM; in assay [3], 0.36 nM. Moreover, the Relative efficacy in assay [2] is 1. The molecule also registered an Inhibition in the assay with Mus musculus of 86.7%.
The molecule `CCN(CC)C(=O)c1ccc(C(=C2CC3CCC(C2)N3CCc2ccccc2)c2cccc(OC)c2)cc1` gave an EC50 in assay [1] of 218 nM. Further, the Ki is 417 nM at Mu-type opioid receptor and 1.36 nM in assay [3]. Also, the Relative efficacy in assay [2] is 0.8.
In the case of `CCN(CC)C(=O)c1ccc(C(=C2CC3CCC(C2)N3Cc2ccc3c(c2)OCO3)c2ccccc2)cc1`, in assay [1], a half-maximal effect (EC50) was put at 0.2 nM. Besides, the Ki at Mu-type opioid receptor was found to be 22.4 nM; in assay [3], 0.01 nM. This molecule also had an Inhibition in the assay with Mus musculus of 40%.
As to `C=CCN1[C@@H]2CC[C@H]1C/C(=C(/c1ccccc1)c1ccc(C(=O)N(CC)CC)cc1)C2`, the concentration giving a half-maximal response (EC50) in assay [1] came to 177 nM. The Ki on Mu-type opioid receptor turned out to be 4400 nM; in assay [3], 0.32 nM. Moreover, in assay [2], the Relative efficacy is 0.83. Moreover, the Inhibition in the assay with Mus musculus is 100%.
The matching figures for `CCN(CC)C(=O)c1ccc(C(=C2CC3CCC(C2)N3)c2ccc(O)cc2)cc1`: 5 nM, 442 nM, 0.58 nM, 0.96 and 26.7%.
The matching figures for `CCN(CC)C(=O)c1ccc(C(=C2CC3CCC(C2)N3CCc2ccc(F)cc2)c2ccccc2)cc1`: 27 nM, 393 nM, 2.62 nM, 0.76 and 26.7%.
The matching figures for `CCCN1C2CCC1CC(=C(c1ccccc1)c1ccc(C(=O)N(CC)CC)cc1)C2`: 43 nM, 289 nM, 0.39 nM, 0.87 and 93.3%.
In turn, `CCN(CC)C(=O)c1ccc(C(=C2CC3CCC(C2)N3CCC2CCCCC2)c2ccccc2)cc1` gave an EC50 in assay [1] of 228 nM. Moreover, the Ki worked out at 451 nM on Mu-type opioid receptor and 1.36 nM in assay [3]. In addition, the Relative efficacy in assay [2] was 0.92.
As to `CCN(CC)C(=O)c1ccc(C(=C2CC3CCC(C2)N3CCCc2ccccc2)c2ccccc2)cc1`, in assay [1], a half-maximal effect (EC50) was put at 112 nM. The Ki is 104 nM at Mu-type opioid receptor and 0.56 nM in assay [3]. Also, in assay [2], the Relative efficacy was 0.88. Moreover, in the assay with Mus musculus, the Inhibition is given as 13.3%.
Regarding `CCN(CC)C(=O)c1ccc(/C(=C2\C[C@H]3CC[C@@H](C2)N3)c2ccccc2)cc1`, in assay [1], the midpoint of the response, the EC50, lay at 1.8 nM. Also, the values for the Ki (at Mu-type opioid receptor; in assay [3]) were 855 nM and 0.023 nM, respectively. Moreover, in assay [2], the Relative efficacy is 1.02. Besides, the Inhibition with Mus musculus was 86.7%.
For the molecule `C=C(C)CN(CC)C(=O)c1ccc(/C(=C2\C[C@H]3CC[C@@H](C2)N3CCc2ccccc2)c2ccccc2)cc1`, in assay [1], the concentration for a half-maximal effect (EC50) was determined as 1080 nM. The Ki was 229 nM on Mu-type opioid receptor and 2.94 nM in assay [3]. Further, the Relative efficacy in assay [2] is 0.9. The Inhibition with Mus musculus is 33%.
On to `CCN(CCO)C(=O)c1ccc(C(=C2CC3CCC(C2)N3CCc2ccccc2)c2ccccc2)cc1`, for which the EC50 in assay [1] is 548 nM. The Ki at Mu-type opioid receptor is 291 nM; in assay [3] it was 3.2 nM. Moreover, in assay [2], the Relative efficacy is 0.77.
